Source: PubChem
An excerpt weighted towards active compounds, which were near 1.4% of everything screened.
UCH37 DUB inh: inhibitors of human deubiquitinating enzyme UCH37 | Q9Y5K5 | purified proteasome/UCH37, Ub-AMC cleavage fluorescence | inhibition, % (no concentration beside the values) | 330,000 compounds, 0.33% hits;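 active = mean inhibition over replicate wells above about 20%, limit read from the data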
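Schedule: 30 min plus 25 min, room temperature / Material: human UCH37 within purified proteasomes / Technique: AMC fluorescence intensity at 355/460 nm / Buffer or medium: pH 7.4 Tris-HCl (50 mM) with ovalbumin, ATP-MgCl2, DTT / Controls: wells without proteasome as full block, compound-free enzyme plus substrate as uninhibited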
Tb MetRS inh: Trypanosoma brucei MetRS inhibition; inhibition, % at 11.9 µM; 360,000 compounds, 0.4% hits; purified T. brucei MetRS, ATP depletion, Kinase-Glo luminescence;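 active = inhibition above a per-plate cutoff of the control wells' mean inhibition plus 3 SD, cut at about 5.5% in these data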
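Test system – parasite MetRS enzyme · Reagent – substrates ATP, L-methionine and bulk Escherichia coli tRNA · Doses – 11.9 µM compound single dose, 0.9% DMSO · Times – 15 min enzyme-compound preincubation, 2 h reaction, 10 min detection, 25 °C · Signal – Kinase-Glo luminescence, ATP depletion format · Controls – DMSO-only wells as low control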
ATG4B inh: ATG4B (human) cysteine protease inhibition; Q9Y4P1; ATG4B cleavage of LC3-PLA2, NBD-HPC fluorescence, 1 h; inhibition, % at 8.33 µM; 340,000 compounds, 0.51% hits; in the data active = inhibition above about 40%
Rin1-Abl PPI inh: inhibitors of human Rin1-Abl protein interaction; P00519+Q13671; 360,000 compounds, 0.4% hits; TR-FRET Rin1/Abl binding, biochemical; AID 588664; inhibition, % at 7.35 µM; in the data active = inhibition above about 5%, passing the limit was not always enough
Target sequence (P00519 whole entry, looked up): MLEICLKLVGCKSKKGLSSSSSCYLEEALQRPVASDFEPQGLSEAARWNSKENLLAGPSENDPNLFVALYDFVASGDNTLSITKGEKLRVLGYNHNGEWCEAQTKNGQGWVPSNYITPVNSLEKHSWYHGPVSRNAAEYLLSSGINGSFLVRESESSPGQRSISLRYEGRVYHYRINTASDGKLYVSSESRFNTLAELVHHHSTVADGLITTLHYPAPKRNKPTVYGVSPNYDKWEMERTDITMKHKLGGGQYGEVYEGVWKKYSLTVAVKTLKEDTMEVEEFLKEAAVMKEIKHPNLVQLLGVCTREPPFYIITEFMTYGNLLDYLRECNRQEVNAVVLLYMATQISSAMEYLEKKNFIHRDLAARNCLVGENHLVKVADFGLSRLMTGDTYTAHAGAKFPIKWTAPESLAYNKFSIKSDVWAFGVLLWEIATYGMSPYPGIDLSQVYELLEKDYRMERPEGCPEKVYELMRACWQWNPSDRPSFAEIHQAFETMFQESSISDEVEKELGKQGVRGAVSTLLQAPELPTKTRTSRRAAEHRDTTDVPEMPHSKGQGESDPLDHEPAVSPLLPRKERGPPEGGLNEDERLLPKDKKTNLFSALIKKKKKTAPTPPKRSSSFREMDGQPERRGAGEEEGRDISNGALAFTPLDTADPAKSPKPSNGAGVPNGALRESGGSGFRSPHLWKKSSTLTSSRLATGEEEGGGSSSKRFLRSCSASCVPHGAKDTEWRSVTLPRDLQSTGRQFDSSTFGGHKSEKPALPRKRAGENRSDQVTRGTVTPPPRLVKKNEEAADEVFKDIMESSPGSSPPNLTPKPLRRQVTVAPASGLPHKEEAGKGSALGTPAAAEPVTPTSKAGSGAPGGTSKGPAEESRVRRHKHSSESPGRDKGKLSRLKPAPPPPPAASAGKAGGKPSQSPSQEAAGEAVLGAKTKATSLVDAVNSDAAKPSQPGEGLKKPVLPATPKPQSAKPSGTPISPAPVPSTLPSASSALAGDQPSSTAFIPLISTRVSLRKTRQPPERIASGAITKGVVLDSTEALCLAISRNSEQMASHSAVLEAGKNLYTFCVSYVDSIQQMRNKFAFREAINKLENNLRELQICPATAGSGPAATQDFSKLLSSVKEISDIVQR
Target sequence (Q13671 whole entry, looked up): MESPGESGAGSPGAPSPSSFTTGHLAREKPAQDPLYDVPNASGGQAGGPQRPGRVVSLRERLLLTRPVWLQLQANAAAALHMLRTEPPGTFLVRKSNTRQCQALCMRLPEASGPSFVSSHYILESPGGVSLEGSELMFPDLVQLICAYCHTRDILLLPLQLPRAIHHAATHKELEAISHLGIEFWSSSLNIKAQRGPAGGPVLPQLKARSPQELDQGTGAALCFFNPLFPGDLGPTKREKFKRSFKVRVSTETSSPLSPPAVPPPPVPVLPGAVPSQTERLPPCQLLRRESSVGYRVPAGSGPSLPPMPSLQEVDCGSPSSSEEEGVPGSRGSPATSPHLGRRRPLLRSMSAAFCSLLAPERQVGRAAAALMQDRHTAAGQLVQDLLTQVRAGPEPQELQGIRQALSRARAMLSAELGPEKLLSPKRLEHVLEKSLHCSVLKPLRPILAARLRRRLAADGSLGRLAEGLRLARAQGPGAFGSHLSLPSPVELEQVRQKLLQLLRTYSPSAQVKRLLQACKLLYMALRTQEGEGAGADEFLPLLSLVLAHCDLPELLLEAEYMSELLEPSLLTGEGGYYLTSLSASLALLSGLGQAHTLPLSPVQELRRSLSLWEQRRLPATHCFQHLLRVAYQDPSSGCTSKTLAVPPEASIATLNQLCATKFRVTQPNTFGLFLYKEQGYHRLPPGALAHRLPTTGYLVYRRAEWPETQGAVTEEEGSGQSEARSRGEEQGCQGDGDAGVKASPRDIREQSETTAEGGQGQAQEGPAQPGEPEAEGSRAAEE
TbMetRS confirm: confirmation of Trypanosoma brucei MetRS inhibitors | shares compounds with Tb MetRS inh | T. brucei MetRS enzyme, luminescence (ATP depletion) | inhibition, % at 11.9 µM | 1,400 compounds, 93% hits; in the data active = inhibition above about 7%
Jurkat tox: kills Jurkat cells in T. brucei MetRS counterscreen. shares compounds with Tb MetRS inh. Jurkat cells viability, ATP luminescence. inhibition, % at 8.3 µM. 1,400 compounds, 12% hits. AID 624413; in the data active = inhibition above about 15%
TbMetRS FP orth: inhibits T. brucei methionyl tRNA synthetase in orthogonal FP test. shares compounds with Tb MetRS inh. purified T. brucei MetRS, fluorescence polarization. inhibition, % at 11.9 µM. 1,400 compounds, 44% hits; in the data active = inhibition above about 17%
Numbers stand for hits; – = inactive; · = not tested or not shown.

SMILES	UCH37 DUB inh	Tb MetRS inh	ATG4B inh	Rin1-Abl PPI inh	TbMetRS confirm	Jurkat tox	TbMetRS FP orth
Cc1nc2ncnn2c(C)c1Cc1cccc(F)c1	–	–	–	–	·	·	·
Cc1ccc2c(C)nc(Nc3nc(CSc4nc5ccccc5[nH]4)cc(=O)[nH]3)nc2c1	–	–	–	–	·	·	·
CCOC(=O)CSc1ccc(-c2nc3ccccc3[nH]2)cn1	–	9.2	–	–	19	–	–
O=C(CCCCCn1c(=S)[nH]c2ccc(Br)cc2c1=O)NCC1CCCO1 (stereo not given)	–	–	–	–	·	·	·
OC(c1ccc(Cl)c(F)c1)c1ncc(-c2ccc(Cl)cc2)[nH]1 (stereo not given)	·	5.8	·	–	41	–	–
O=c1c2cc(Br)ccc2[nH]c(=S)n1Cc1ccccc1	–	7.7	–	–	20	–	–
OC(COc1ccc2cc(Br)ccc2c1)Cn1ccnc1 (stereo not given)	–	6.2	–	–	13	–	24
CN(C)CC1CCCCC1OC(=O)/C=C/c1ccc(Cl)cc1Cl (stereo not given)	–	9.0	–	–	20	–	–
O=C(NCCc1ccc(Cl)cc1)c1ccc2nc[nH]c2c1	–	–	–	–	·	·	·
COc1ccc(-c2ccc(C(c3c(C)[nH][nH]c3=O)c3c(C)[nH][nH]c3=O)o2)c([N+](=O)[O-])c1	–	–	–	–	·	·	·
Cc1cccc(NS(=O)(=O)c2ccc3nc(-c4ccccc4)[nH]c3c2)c1C	–	27	–	–	40	–	30
O=C1NC2(CCCC2)Oc2ccccc21	–	–	–	–	·	·	·
C[C@H]1C=C(C(=O)NCc2nc3ccccc3[nH]2)O[C@@H](OCCCCO)C1	–	14	–	–	54	–	27
COc1ccc(Cc2n[nH]c(=S)n2NC(=O)Nc2ccc(Cl)c(Cl)c2)cc1	–	37	–	–	50	–	32
Cc1ccc2[nH]c(CSc3ccccc3)cc(=O)c2c1	–	11	–	–	23	–	–
Cc1nc(NC(=O)CSc2ccc(-c3nc4ccccc4[nH]3)cn2)sc1C	–	19	–	–	36	–	–
Cn1nnc(NCc2cc(Br)ccc2OCc2cccs2)n1	–	20	–	–	28	–	–
O=C(CN1CCCc2ccccc21)Nc1cccc(S(=O)(=O)N2CCOCC2)c1	–	6.7	–	–	12	–	–
CN(C)S(=O)(=O)c1cccc(NC(=O)CSc2nc3ccccc3[nH]2)c1	–	6.2	–	–	12	–	–
CCOC(=O)CSc1ccc(-c2nc3cc(C)c(C)cc3[nH]2)cn1	–	–	–	–	·	·	·
CCOC(=O)c1c(N)n(CCOC(=O)c2cccs2)c2nc3ccccc3nc12	–	7.3	–	–	5.7	–	–
O=C(NNC(=O)c1nc2ccccc2[nH]1)OCc1ccccc1	–	–	–	–	·	·	·
FC(F)(F)c1cccc(OCc2nnc3n2CCC3)c1	–	–	–	–	·	·	·
CC(C(=O)Nc1cccc([N+](=O)[O-])c1)n1nnc2ccccc21 (stereo not given)	–	20	–	–	31	–	–
O=C(CNc1cc(S(=O)(=O)N2CCOCC2)ccc1NCC1CCCO1)Nc1ccccc1F (stereo not given)	–	11	–	–	–	–	–
SMILES	UCH37 DUB inh	Tb MetRS inh	ATG4B inh	Rin1-Abl PPI inh	TbMetRS confirm	Jurkat tox	TbMetRS FP orth
Cc1ccc(OCc2nnc(SCc3nc4ccccc4[nH]3)n2Cc2ccco2)cc1	–	35	–	–	62	–	34
COc1ccc(/C=N/n2c(=O)[nH]c3c([nH]c4ccc(Br)cc43)c2=O)cc1CN1CCOCC1	·	6.2	–	–	14	–	–
O=C(C(=O)N1CCN(C(=O)c2ccco2)CC1)c1c[nH]c2ccccc12	–	5.8	–	–	12	–	–
Cc1cc(/C=C(/C#N)c2nc3ccccc3[nH]2)c(C)n1-c1ccccc1C(=O)O	–	–	–	–	·	·	·
O=C(O)c1ccc(Nc2ncnc3ccccc23)cc1	–	–	–	–	·	·	·
CC(=O)c1cccc(N=Cc2c(O)ccc3ccccc23)c1	–	–	–	–	·	·	·
C#CCSc1nncn1C(=O)/C=C/c1ccccc1	–	·	–	·	·	·	·
COc1cccc(C=NNc2cc(C)nc(-c3ccccc3O)n2)c1O	–	·	·	·	·	·	·
O=C(NCC1CC1)c1ccc(Nc2nc3ccc(Br)cc3[nH]2)cc1	–	7.3	–	–	46	–	20
O=C(O)c1ccc(N=Nc2c(O)[nH]c3ccc(Br)cc23)cc1	·	–	–	–	·	·	·
Cc1ccc(N/C=C2/Sc3ccccc3NC2=O)cc1	–	–	–	–	·	·	·
Cc1ccc(S(=O)(=O)c2c(N)n(CCCN(C)C)c3nc4ccccc4nc23)cc1	–	–	–	–	·	·	·
O=C(CSc1ccc(-c2nc3ccccc3[nH]2)cn1)Nc1ccc(S(=O)(=O)NC2CC2)cc1	–	64	–	–	69	–	75
O=C(C=Cc1ccccc1)c1c[nH]c2ccccc2c1=O	–	37	–	–	78	93	56
Cc1cc2c(c(=O)n1CC1CCCO1)C(c1ccc3c(c1)OCO3)C(C#N)=C(N)O2 (stereo not given)	–	60	–	–	75	–	49
O=C(NNc1cc(N2CCOCC2)nc(N2CCOCC2)n1)c1ccc(Cl)c(Cl)c1	–	–	–	–	·	·	·
Cc1nonc1NC(=O)CSc1nc2ccc(Cl)cc2[nH]1	–	19	–	–	33	–	18
Cn1c(COc2ccccc2)nc2ccccc21	–	–	–	–	·	·	·
Clc1cccc(CNc2nc(-c3cccnc3)nc3ccccc23)c1	–	18	–	–	40	–	28
O=C(Cc1ccc(Nc2nc3ccc(Br)cc3[nH]2)cc1)NCCc1cccs1	–	84	–	–	100	–	104
OC(c1ccc(Cl)c(Cl)c1)c1ncc(-c2ccc(Cl)cc2)[nH]1 (stereo not given)	·	51	·	–	86	–	66
CCc1cc(=O)oc2cc(OCC(=O)NCc3ccccn3)ccc12	–	–	–	–	·	·	·
O=c1c2c([nH]c3ccc(Br)cc13)CCCC2	–	14	–	–	27	–	–
O=C(C1=C[C@@H](c2csc3ccccc23)C[C@@H](OCCCCO)O1)N1CCN(Cc2ccc3c(c2)OCO3)CC1	–	12	–	–	48	–	27
COc1ccccc1CCNC(=O)C(=O)NCC1OCCN1S(=O)(=O)c1cccs1 (stereo not given)	–	–	–	–	·	·	·
CCC1CCCCN1C(=O)CCCOc1ccccc1 (stereo not given)	–	–	–	–	·	·	·
Cc1ccc(-c2nnc(NCc3nc4ccccc4[nH]3)c3ccccc23)cc1S(=O)(=O)N(C)C	–	13	–	–	24	–	–
